Bioassay records deposited in PubChem BioAssay by Sanford-Burnham Center for Chemical Genomics.
Scp-1 inhibitor – inhibitors of human Scp-1 phosphatase | actives 0.88% (n = 340,000) | AID 493091 | inhibition, % at 20 µM | Q9GZU7 | Recombinant Scp1, phosphopeptide, malachite green phosphate absorbance;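 active means inhibition above about 50% at 20 µM, limit read from the data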;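 further: plate controls were DMSO wells with enzyme for no effect and wells lacking enzyme for full effect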
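Test system: SCP-1 phosphatase catalytic domain, residues 76-261 | Compound dosing: One concentration, 20 µM, with 1.0% DMSO | Schedule: 45 min room-temperature reaction, 5 min colour, 30 min stabiliser | Detection: Absorbance at 630 nm | Read-out basis: % inhibition of SCP-1 phosphate liberation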
Rpn11 block – Rpn11 (human) deubiquitinase inhibition; O00487; human 26S proteasome, Ub4-pepOG fluorescence polarization; 20S core pre-blocked with epoxomicin; inhibition, % at 20 µM; actives 0.59% (n = 360,000);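 active means inhibition at 20 µM, scaled to each plate's controls, above about 33%, limit read from the data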
Target sequence (O00487 whole entry, looked up): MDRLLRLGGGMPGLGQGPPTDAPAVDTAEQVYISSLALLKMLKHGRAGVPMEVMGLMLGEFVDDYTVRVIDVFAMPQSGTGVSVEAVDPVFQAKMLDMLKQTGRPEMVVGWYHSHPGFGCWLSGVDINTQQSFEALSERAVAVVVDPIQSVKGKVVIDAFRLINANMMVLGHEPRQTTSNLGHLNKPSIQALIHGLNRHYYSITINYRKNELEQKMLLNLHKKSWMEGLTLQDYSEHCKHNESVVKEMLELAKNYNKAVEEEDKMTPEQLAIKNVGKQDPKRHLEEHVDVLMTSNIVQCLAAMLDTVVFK
LMPTP block – blocks human LMPTP phosphatase; P24666; recombinant LMPTP-A, OMFP fluorogenic substrate, fluorescence intensity; inhibition, % at 20 µM; actives 0.22% (n = 360,000);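 active means compounds that cut the enzyme signal by at least half of the control window in the single-dose screen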;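 further: plate controls were DMSO wells with enzyme plus substrate for no effect and substrate without enzyme for full effect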
Target sequence (P24666 whole entry, looked up): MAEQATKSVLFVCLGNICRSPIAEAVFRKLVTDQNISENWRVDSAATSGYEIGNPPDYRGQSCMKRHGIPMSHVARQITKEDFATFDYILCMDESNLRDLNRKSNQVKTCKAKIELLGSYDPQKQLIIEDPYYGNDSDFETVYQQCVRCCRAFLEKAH
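Test system: LMPTP-A, protein tyrosine phosphatase of low molecular weight; Input: 0.625 nM enzyme; Incubation: 50 min dark incubation at room temperature; Signal: endpoint fluorescence intensity from OMFP dephosphorylation; Read-out basis: % inhibition versus control wells.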
DNMT1 inh – inhibitors of human DNMT1. DNMT1 molecular beacon, Hinp1I cleavage, fluorescence. inhibition (reported as % activation of signal), % at 10 µM. actives 0.83% (n = 360,000). AID 588458; in the data active means inhibition above about 50%
SUMO1-SIM PPI – modulators of human SUMO1-mediated protein-protein interactions; P63165; SUMO1 binding to a labelled peptide, TR-FRET, 1 h; inhibition, % at 20 µM; actives 0.33% (n = 360,000); AID 602429; in the data active means inhibition above about 37%
Target sequence (P63165 whole entry, looked up): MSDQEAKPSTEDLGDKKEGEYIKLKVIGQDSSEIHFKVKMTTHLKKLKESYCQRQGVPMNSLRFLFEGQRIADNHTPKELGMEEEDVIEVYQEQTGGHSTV
STEP block – inhibitors of human striatal-enriched phosphatase STEP | P54829 | recombinant STEP, OMFP fluorogenic substrate, fluorescence | inhibition, % at 20 µM | actives 0.25% (n = 360,000);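 active means inhibition at 20 µM, scaled per plate between control wells, above about 37%, limit read from the data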;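 further: 0% = DMSO with enzyme and substrate and 100% = substrate only without enzyme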
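Material: STEP (striatal-enriched tyrosine phosphatase) enzyme, cell-free; Compound dosing: 20 µM single dose in 1% DMSO; Technique: fluorescence read at 480 nm ex / 540 nm em; Times: reaction 20 min, ambient temperature; Medium: 50 mM Bis-Tris pH 6.0 with 2.5 mM DTT and 0.005% Tween 20; Also added: OMFP at 25 µM.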
DNMT1 interf DR – beacon fluorescence artifact, dose response counter-screen; AID 602382; IC50, µM; molecular beacon fluorescence, spectral interference counter-screen; shares compounds with DNMT1 inh; 200 tested, under 10 active; call rule not given here
DNMT1 confirm – confirmation of human DNMT1 inhibitors. DNMT1 molecular beacon HinP1I cleavage, fluorescence. actives 8% (n = 2,300). inhibition, % at 10 µM. shares compounds with DNMT1 inh;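 active means average inhibition of at least 30% in the single-concentration confirmation test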
Beacon interf – shows spectral interference in the DNMT1 beacon assay | actives 1% (n = 2,300) | shares compounds with DNMT1 inh | AID 602387 | DNMT1 molecular beacon spectral interference counterscreen, fluorescence 485/520 | activation (fluorescence interference), % at 10 µM;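 active means activation of at least 30% at 10 µM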;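 further: DNMT1 catalytic domain with a HinP1I cleavage step and a FAM/dabcyl DNA beacon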
Active calls of the source: *; / = no result given. This is a sample that favours compounds with a hit; in the whole collection about 2.3% have one here.

SMILES | Scp-1 inhibitor | Rpn11 block | LMPTP block | DNMT1 inh | SUMO1-SIM PPI | STEP block | DNMT1 confirm | Beacon interf | others
C/C(=C\c1ccc(C(=O)O)cc1)c1ccc2c(c1)C(C)(C)CCC2(C)C | -6 | 10 | -1 | 52* | 11 | -2 | 21 | 0
CCN(CC)CCCNC(=O)C1CCN(C(=O)c2oc3cc4sc(N(C)C)nc4cc3c2C)CC1 | -1 | -13 | 2 | -3 | -1 | -1 | / | /
C=CCNC(=O)COC(=O)CCC(=O)c1cccs1 | -1 | 5 | -1 | 64* | 1 | -3 | 3 | 2
O=C(CNS(=O)(=O)c1ccc(F)cc1)N1CCCC1 | -3 | -3 | 0 | -5 | 2 | -2 | / | /
N#CC1=C(N)OC2=C(C(=O)CCC2)C1c1ccncc1 (stereo unspecified) | -6 | 2 | 0 | 75* | 1 | -2 | 5 | 0
O=S(=O)(Nc1c(S(=O)(=O)c2ccccc2)c2nc3ccccc3nc2n1C1CCCCC1)c1ccccc1 | 4 | 24 | 20 | 67* | 50* | 0 | 46* | -7 | DNMT1 interf DR=>99
CCN(C(=O)COC(=O)CCOc1ccc(C(C)(C)C)cc1)c1c(N)n(Cc2ccccc2)c(=O)[nH]c1=O | -5 | 3 | -1 | 63* | 1 | -2 | -1 | 4
COC(=O)c1ccc(N)cc1O | 12 | 0 | 1 | 1 | 1 | 0 | / | /
COc1ccccc1Cc1c(-c2ccco2)nc2ccc(Br)cn12 | / | 4 | 11 | 71* | 12 | 2 | 3 | 4
Cc1ccccc1N(C(=O)Cc1ccsc1)C(C(=O)NC1CCCCC1)c1ccc(F)cc1 (stereo unspecified) | -3 | 0 | 0 | 59* | 1 | -3 | 1 | 1
Cc1ccc(-n2cc(CN(C)Cc3nccn3C)c(-c3ccc(F)cc3)n2)cc1 | -7 | 2 | 1 | -4 | 4 | -8 | / | /
CCOc1ccc(NC(=O)CN(C)C(=O)c2sccc2-c2ccccc2)cc1OCC | 2 | -2 | 0 | -2 | 1 | -3 | / | /
COC(=O)C1CCN(C(=O)CSc2nc3nc(C)cc(C)n3n2)CC1 | -1 | -3 | 0 | 63* | -6 | -1 | 1 | 2
O=C(O)CSc1ncnc2scc(-c3ccccc3)c12 | -5 | 1 | 1 | 1 | -2 | -2 | / | /
CC1=NN(c2ccccc2)C(=O)/C1=C\c1ccc(Br)s1 | -10 | -3 | 3 | 11 | 21 | 2 | / | /
Cc1cc(C)cc(OC(=O)CCN2C(=O)c3ccccc3C2=O)c1 | 6 | 2 | 0 | -1 | -10 | 4 | / | /
NS(=O)(=O)c1ccc(Nc2nc(-c3ccc(F)cc3)cs2)cc1 | -3 | 7 | 3 | -6 | -3 | -4 | / | /
O=C(NNC(=O)NC1CCCCC1)NC1CCCCC1 | -17 | -6 | -2 | 4 | 3 | 0 | / | /
Cc1cc(=O)[nH]c(SCC(=O)NCc2ccco2)n1 | 67* | -2 | 0 | 56* | 23 | 4 | 1 | 3
COc1ccc2oc(=O)c(C(=O)NCc3cccnc3)cc2c1 | 7 | 2 | 0 | 51* | -25 | -1 | 2 | 1
O=C(COc1ccc(F)cc1)N(Cc1ccc(Cl)cc1)C1CCS(=O)(=O)C1 (stereo unspecified) | -6 | -10 | 1 | -1 | 2 | -2 | / | /
O=C(CNC(=O)Cc1ccccc1)NCC(=O)OCc1ccccc1 | 1 | 2 | -1 | 68* | 1 | 3 | 0 | 3
CNC(=O)C[C@H]1C(=O)N(c2ccc(OC)cc2)C[C@@H]1C | / | -1 | -1 | 0 | -1 | 5 | / | /
CCOc1ccccc1-n1nnnc1SCC(=O)NC(=O)NCc1ccco1 | 48 | -18 | 11 | 60* | 5 | -15 | 1 | 5
CC(C)c1nc2sc3c(SCC(=O)NCc4ccco4)ncnc3c2c2c1CCC2 | 32 | 0 | 3 | 83* | 0 | 1 | -1 | -1
SMILES | Scp-1 inhibitor | Rpn11 block | LMPTP block | DNMT1 inh | SUMO1-SIM PPI | STEP block | DNMT1 confirm | Beacon interf | others
Cc1ccc2ccccc2[n+]1CCCS(=O)(=O)[O-] | 18 | -1 | 0 | 4 | -10 | 0 | / | /
COc1ccc(CCc2nnc(CCC(=O)NCc3ccc4ncccc4c3)o2)cc1 | -1 | 2 | 0 | 3 | 2 | 1 | / | /
CCOC(=O)c1sc(NC(=O)CSc2nnc(-c3ccco3)n2CC)c(C(=O)OCC)c1C | 22 | 10 | 5 | 3 | 2 | 4 | / | /
CCOc1ccc2nc(SCC(=O)NC3CCCCC3)[nH]c2c1 | -10 | 6 | -1 | -1 | 6 | -2 | / | /
O=C(COC(=O)/C=C/c1ccco1)NCc1ccccc1 | 0 | -5 | 0 | 4 | -2 | -2 | / | /
COc1cccc(OC)c1OC(=O)C1CC(=O)N(c2ccc3c(c2)OCCO3)C1 (stereo unspecified) | 47 | -15 | 3 | 53* | 31 | 6 | 2 | 0
CC(C)CCNC(=O)NC(=O)CSc1ncccn1 | -12 | 1 | -2 | 2 | -1 | -3 | / | /
CCCc1c(C(=O)N/N=C/C=C/c2ccccc2)nnn1-c1nonc1N | / | 27 | 1 | 51* | 15 | 5 | 2 | 6
N#CCSc1nnc(-c2ccc(F)cc2)n1N | -1 | -5 | -2 | 92* | 3 | -1 | 5 | 4
O=C(/C=C/c1ccco1)c1ccc(NC(=O)C23CC4CC(CC(C4)C2)C3)cc1 | 24 | 33 | 1 | 72* | 1 | 3 | 3 | 0
O=C(N=Nc1c(O)n(Cc2ccccc2)c2ccccc12)c1cc2ccccc2cc1O | 37 | -7 | 12 | 82* | -6 | 3 | 2 | -8
O=C(Nc1ccc(N2CCCC2)cc1)c1ccccc1[N+](=O)[O-] | -9 | 2 | 42 | 70* | 7 | 2 | 1 | 5
COc1ccc(N2CCc3c(C)nc4c(OC)cc(OC)cc4c32)cc1 | 9 | -7 | 5 | 21 | -16 | 2 | / | /
COC(=O)c1ccc(C23CC4(C2)[C@H](CN(Cc2cccnc2)[C@@H]4c2ccccc2)C3c2ccc(C(F)(F)F)cc2)cc1 (stereo partly specified) | 8 | / | / | / | / | / | / | /
O=C(CC1(c2ccc(Cl)cc2)C2CC3CC(C2)CC1C3)NCCO (stereo unspecified) | -5 | -8 | -2 | 1 | 3 | 1 | / | /
